According to ChEMBL document CHEMBL1275503, “Characterization of an ABCG-like transporter from the protozoan parasite Leishmania with a role in drug resistance and transbilayer lipid movement” (Antimicrob Agents Chemother, 2008):

test system: Leishmania infantum; experiment: Antileishmanial activity against Leishmania infantum promastigotes overexpressing LiABCG6 assessed as cell viability after 72 hrs by MTT assay; assay type: functional, organism-based
How it was run: (§1)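 L. infantum promastigotes (strain MHOM/ES/1993/BCN-99) grown at 28°C in modified RPMI 1640 with 20% heat-inactivated fetal bovine serum. Drug sensitivity was measured by MTT-based assay. IC50 was taken as the drug concentration giving half-maximal inhibition of cellular growth rate.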

**Q.** How did the IC50 turn out when `CC[C@@]1(O)C(=O)OCc2c1cc1n(c2=O)Cc2cc3ccccc3nc2-1` [CAMPTOTHECIN] was run?
**A.** 34.4 µM

**Q.** For `CCN(CC)CCCC(C)Nc1ccnc2cc(Cl)ccc12` (configuration not stated) [CHLOROQUINE], which IC50 is on record?
**A.** 24.1 µM

**Q.** Which IC50 does the source give for `CCCCCCCCCCCCCCCCCCOCC(COP(=O)([O-])OCC[N+](C)(C)C)OC` (configuration not stated) [EDELFOSINE] here?
**A.** 11.3 µM

**Q.** Which IC50 does the source give for `CC(=O)N1CCN(c2ccc(OCC3COC(Cn4ccnc4)(c4ccc(Cl)cc4Cl)O3)cc2)CC1` (configuration not stated) [KETOCONAZOLE] here?
**A.** 19.3 µM

**Q.** Which IC50 does the source give for `OC(c1cc(C(F)(F)F)nc2c(C(F)(F)F)cccc12)C1CCCCN1` (configuration not stated) [MEFLOQUINE] here?
**A.** 7 µM

**Q.** `CCCCCCCCCCCCCCCCOP(=O)([O-])OCC[N+](C)(C)C` [MILTEFOSINE] was tested. Which IC50 did it give?
**A.** 12.9 µM

**Q.** Which IC50 does the source give for `CCCCCCCCCCCCCCCCCCOP(=O)([O-])OC1CC[N+](C)(C)CC1` [PERIFOSINE] here?
**A.** 11 µM

**Q.** With `COc1cc(NC(C)CCCN)c2ncccc2c1` (configuration not stated) [PRIMAQUINE] as the compound, how does the IC50 read?
**A.** 54.9 µM

**Q.** With `CCN(CC)CCCCCCNc1cc(OC)cc2c(C)ccnc12` [SITAMAQUINE] as the compound, how does the IC50 read?
**A.** 14.3 µM

test system: Leishmania infantum; experiment: Antileishmanial activity against GFP-tagged at NH2 terminus Leishmania infantum promastigotes overexpressing LiABCG6 assessed as cell viability after 72 hrs by MTT assay; assay type: functional, organism-based; how it was run: as §1

**Q.** `CCCCCCCCCCCCCCCCCCOCC(COP(=O)([O-])OCC[N+](C)(C)C)OC` (configuration not stated) [EDELFOSINE] was tested. Which IC50 did it give?
**A.** 4.8 µM

**Q.** With `CCCCCCCCCCCCCCCCOP(=O)([O-])OCC[N+](C)(C)C` [MILTEFOSINE] as the compound, how does the IC50 read?
**A.** 5.6 µM

**Q.** With `CCCCCCCCCCCCCCCCCCOP(=O)([O-])OC1CC[N+](C)(C)CC1` [PERIFOSINE] as the compound, how does the IC50 read?
**A.** 4.2 µM

**Q.** `CCN(CC)CCCCCCNc1cc(OC)cc2c(C)ccnc12` [SITAMAQUINE] was tested. Which IC50 did it give?
**A.** 7.8 µM

test system: Leishmania infantum; experiment: Antileishmanial activity against GFP-tagged at COOH terminus Leishmania infantum promastigotes overexpressing LiABCG6 assessed as cell viability after 72 hrs by MTT assay; assay type: functional, organism-based; how it was run: as §1

**Q.** How did the IC50 turn out when `CCCCCCCCCCCCCCCCCCOCC(COP(=O)([O-])OCC[N+](C)(C)C)OC` (configuration not stated) [EDELFOSINE] was run?
**A.** 12.9 µM

**Q.** How did the IC50 turn out when `CCCCCCCCCCCCCCCCOP(=O)([O-])OCC[N+](C)(C)C` [MILTEFOSINE] was run?
**A.** 13.6 µM

**Q.** Which IC50 does the source give for `CCCCCCCCCCCCCCCCCCOP(=O)([O-])OC1CC[N+](C)(C)CC1` [PERIFOSINE] here?
**A.** 12.2 µM

**Q.** How did the IC50 turn out when `CCN(CC)CCCCCCNc1cc(OC)cc2c(C)ccnc12` [SITAMAQUINE] was run?
**A.** 15.2 µM
